A short description of series [1]: Induction of activation of human CD56+ CD3- NK cells co-cultured with human PBMC cells assessed as increase in CD69 expression at 1 uM incubated for 24 hrs by flow cytometry analysis (reference value: 2.7%). The series is classed as functional, Natural killer cell. (In general: Flow cytometry measures light scatter and fluorescence of single cells or particles in a stream.)

Series [2] in a line: Cytotoxicity against human PBMC cells assessed as reduction in metabolic activity at 10 uM incubated for 18 hrs by MTS assay. It is filed as toxicity, cell-based. Summed up: (§1)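 Cells (HEK-Blue NOD2, RAW-Blue or freshly isolated human PBMCs) seeded in duplicate and exposed to 10 μM compound or 0.1% DMSO vehicle for 18 h at 37 °C, 5% CO2. Metabolic activity then measured by CellTiter 96 AQueous One (MTS) assay.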
A general note: Formazan colour is commonly taken as a measure of viable cells.

Series [3] can be described thus: Cytotoxicity against mouse RAW-Blue cells assessed as reduction in metabolic activity at 10 uM incubated for 18 hrs by MTS assay. It is filed as toxicity, cell-based. Summed up:
as §1

Series [4] is described as follows: Induction of activation of human CD56+ CD3- NK cells co-cultured with human PBMC cells assessed as increase in IFN-gamma expression at 1 uM incubated for 24 hrs by flow cytometry analysis (reference value: 0.04%). The series is classed as functional, Natural killer cell.
Series [5] can be described thus: Cytotoxicity against HEK-Blue hNOD2 cells assessed as reduction in metabolic activity at 10 uM incubated for 18 hrs by MTS assay. The series is classed as toxicity, cell-based. Particulars: human, hek-blue hnod2, 18 h. The gist of the method: as §1
Series [6] is described as follows: Induction of mouse ovalbumin specific CD8-positive T cell activation assessed as increase in CD25 expression at 1 uM preincubated for 18 hrs with mouse BDMC cells in presence of ovalbumin followed by washout and further coincubated […] and measured after 72 hrs by flow cytometry analysis (reference value: 12.6%). The series is classed as functional. Summed up:
(§2)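 C57BL/6 BMDCs (GM-CSF 7 days, >90% CD11c+) pulsed 18 h with 1 μM compound, LPS 1 μg/mL or 0.1% DMSO plus OVA 50 μg/mL, washed. 1 × 10^4 BMDCs cocultured 72 h with 5 × 10^4 CFSE-labelled OT-II CD4+ or OT-I CD8+ T cells. Flow: live Thy1.2+ CD4+ or CD8+ cells scored as CD25+ CFSElow. Duplicates of two experiments.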

The nature of series [7]: Induction of activation of human CD56+ CD3- NK cells co-cultured with human PBMC cells assessed as increase in CD107a expression at 1 uM incubated for 24 hrs by flow cytometry analysis (reference value: 1.5%). The series is classed as functional, Natural killer cell.
The nature of series [8]: Induction of mouse ovalbumin specific CD4+ T cell activation assessed as increase in CD25 expression at 1 uM preincubated for 18 hrs with mouse BDMC cells in presence of ovalbumin followed by washout and further coincubated with CD4+ T cells and measured after 72 hrs by flow cytometry analysis (reference value: 10.9%). The series is classed as functional, CD4+ve Th. Summed up:
as §2

Another series has as its system PBMC. The series is described as follows: Immunostimulatory activity in human PBMC cells assessed as increase in IL-8 production at 1 uM incubated for 18 hrs by flow cytometry analysis. It is filed as functional, cell-based. The gist of the method: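 PBMCs at 1 × 10^6 cells/mL treated with compound (1 μM), LPS (1 μg/mL) or 0.1% DMSO vehicle; cell-free supernatants collected after 18 h at 37 °C, 5% CO2. Cytokines quantified by human inflammatory cytokine bead array on flow cytometry with recombinant standard curves. Four independent experiments, mean ± SEM.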

The test system of series [9] is CD8-positive T cell. The series is described as follows: Induction of mouse ovalbumin specific CD8-positive T cell activation assessed as increase in IFN-gamma expression at 1 uM preincubated for 18 hrs with mouse BDMC cells in presence of ovalbumin followed by washout and further coincubated […] and measured after 72 hrs. The series is classed as functional, cell-based. Summed up: (§3)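 Supernatants taken after the 72 h coculture of washed BMDCs (18 h pretreatment with 1 μM compound, LPS 1 μg/mL or vehicle, plus OVA 50 μg/mL) with OT-II CD4+ or OT-I CD8+ T cells. Cytokines measured by mouse Th1/Th2/Th17 cytometric bead array. Duplicates of two independent experiments, mean ± SEM.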

Series [10] relates to CD4+ve Th. The series is described as follows: Induction of mouse ovalbumin specific CD4+ T cell activation assessed as increase in TNF expression at 1 uM preincubated for 18 hrs with mouse BDMC cells in presence of ovalbumin followed by washout and further coincubated with CD4+ T cells and measured after 72 hrs. It is filed as functional, cell-based. Summed up:
as §3

Series [11] concerns CD8-positive T cell. The series is described as follows: Induction of mouse ovalbumin specific CD8-positive T cell activation assessed as increase in IL-6 expression at 1 uM preincubated for 18 hrs with mouse BDMC cells in presence of ovalbumin followed by washout and further coincubated with CD4+ T cells and measured after 72 hrs. The series is classed as functional, cell-based. Summed up: as §3

Series [12] has as its system CD8-positive T cell. The series is described as follows: Induction of mouse ovalbumin specific CD8-positive T cell activation assessed as increase in TNF expression at 1 uM preincubated for 18 hrs with mouse BDMC cells in presence of ovalbumin followed by washout and further coincubated with CD4+ T cells and measured after 72 hrs. The series is classed as functional, cell-based. The gist of the method:
as §3

Series [13] relates to CD4+ve Th. The series is described as follows: Induction of mouse ovalbumin specific CD4+ T cell activation assessed as increase in IL-17A expression at 1 uM preincubated for 18 hrs with mouse BDMC cells in presence of ovalbumin followed by washout and further coincubated with CD4+ T cells and measured after 72 hrs. The series is classed as functional, cell-based. The gist of the method:
as §3

In series [14] the test system is CD4+ve Th. The series is described as follows: Induction of mouse ovalbumin specific CD4+ T cell activation assessed as increase in IFN-gamma expression at 1 uM preincubated for 18 hrs with mouse BDMC cells in presence of ovalbumin followed by washout and further coincubated with CD4+ T cells and measured after 72 hrs. It is filed as functional, cell-based. The gist of the method: as §3

A further series deals with RAW-Blue. The series is described as follows: Activation of NF-kappaB transcriptional activity in mouse RAW-Blue cells expressing NOD2 and TLR7 at 1 uM incubated for 18 hrs by quanti-blue/SEAP-based spectrophotometry analysis. The series is classed as cell-based. Particulars: filed as activator. The gist of the method:
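RAW-Blue cells pretreated 1 h with NOD2 antagonist SG84 (5 μM), TLR7 antagonist M5049 (1 μM), both, or neither, then given compound or 0.1% DMSO vehicle; 18 h at 37 °C, 5% CO2 in growth medium without Normocin/Zeocin. Supernatant mixed with QUANTI-Blue for 2 h at 37 °C, SEAP read at 630 nm. Activity relative to vehicle; three independent experiments, mean ± SEM.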

Series [15] relates to CD8-positive T cell. The series is described as follows: Induction of mouse ovalbumin specific CD8-positive T cell activation assessed as increase in IL-17A expression at 1 uM preincubated for 18 hrs with mouse BDMC cells in presence of ovalbumin followed by washout and further coincubated with CD4+ T cells and measured after 72 hrs. It is filed as functional, cell-based. The gist of the method:
as §3

For series [16], the system named is CD4+ve Th. The series is described as follows: Induction of mouse ovalbumin specific CD4+ T cell activation assessed as increase in IL-6 expression at 1 uM preincubated for 18 hrs with mouse BDMC cells in presence of ovalbumin followed by washout and further coincubated with CD4+ T cells and measured after 72 hrs. The series is classed as functional, cell-based. The gist of the method: as §3

The subject of the next series is K562. The series is described as follows: Cytotoxicity against human K562 cells cocultured with human PBMC cells assessed as inhibition of cell proliferation at 1 uM incubated with PBMC cells for 18 hrs followed by co-incubation with K562 cells for 4 hrs by SYTOX blue staining based flow cytometric analysis. It is filed as functional. Summed up: (§4)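 Human PBMCs (Ficoll-isolated, healthy donors) pretreated 18 h in duplicate with compound (1 nM–1 μM) or 0.1% DMSO. CFSE-labelled K562 or MEC1 target cells then added, effector:target 40:1, 4 h at 37 °C. Sytox blue staining, flow cytometry; CFSE+Sytox+ cells counted as dead. Expressed relative to vehicle; three independent experiments, mean ± SEM.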

Another series concerns MEC1. The series is described as follows: Cytotoxicity against human MEC1 cells cocultured with human PBMC cells assessed as inhibition of cell proliferation at 1 uM incubated with PBMC cells for 18 hrs followed by co-incubation with MEC-1 cells for 4 hrs by SYTOX blue staining based flow cytometric analysis. The series is classed as functional. The gist of the method: as §4

Each structure is given as a SMILES string. Active and inactive are the calls of the source. The calls are words filed in the database; no cut-off is given here.

As for `CCOC(=O)CC[C@@H](NC(=O)[C@@H](NC(=O)CNC(=O)/C=C/c1ccc(O)c(OC)c1)C(C)C)C(=O)OCC`, the Activity was 14% in [1]; “Non-Toxic” in series [2]; “Non-Toxic” in series [3]; 1.4% in series [4]; “Non-Toxic” in series [5]; 13.1% in [6]. Also, the Activity is given as 1.1% in series [7] and 12.6% in [8]. For the same compound, the result in the series on PBMC was Active.

Take `CCCCOc1nc(N)c2nc(O)n(Cc3ccc(C(=O)O)cc3)c2n1`: the Activity is listed as 3.3% in series [1]; “Non-Toxic” in series [2]; “Non-Toxic” in series [3]; 0.05% in [4]; “Non-Toxic” in [5]; 17.6% in [6]. For the same compound, the values for the Activity in [7] and in series [8] were 1.7% and 25.8%, respectively.

Consider `CCCCOc1nc(N)c2nc(O)n(Cc3ccc(C(=O)NCCCCCC(=O)Oc4ccc(/C=C/C(=O)NCC(=O)N[C@H](C(=O)N[C@H](CCC(=O)OCC)C(=O)OCC)C(C)C)cc4OC)cc3)c2n1`, for which the result in the series with CD8-positive T cell [9], in the series with CD4+ve Th [10], with CD8-positive T cell [11], in the series on CD8-positive T cell [12], in the series with CD4+ve Th [13] and in the series with CD4+ve Th [14] was Active. Also, the outcome in the series with RAW-Blue, with CD8-positive T cell [15], in the series with CD4+ve Th [16], in the series on K562 and in the series on MEC1 was Active. Besides, the Activity is given as 93% in [1]; “Non-Toxic” in series [2]; “Non-Toxic” in [3]; 21% in series [4]; “Non-Toxic” in series [5]; 44.7% in series [6]. Also, the values for the Activity in series [7] and in series [8] were 8.6% and 29.5%, respectively.
